In ChEMBL document CHEMBL3997826, “Discovery and characterization of novel indole and 7-azaindole derivatives as inhibitors of β-amyloid-42 aggregation for the treatment of Alzheimer's disease” (Bioorg Med Chem Lett, 2017):

Columns and labels:
[1] = biological target: T1, Amyloid-beta precursor protein (Homo sapiens, UniProt P05067); assay: Inhibition of HFIP-pretreated amyloid beta (1 to 42 residues) (unknown origin) aggregation at 1:10 protein to compound ratio after 24 hrs by ThT fluorescence assay relative to control; details: concentration not given here
Outline: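 A crude Aβ1-42 peptide film at 33 µM was mixed with compound at 330 µM, a 1:10 molar ratio, and aggregation was read by thioflavin-T fluorescence. Values are percent of the DMSO-only Aβ1-42 aggregation control, as the mean ± SD of two independent experiments.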

[2] = biological target: T1, Amyloid-beta precursor protein; assay: Inhibition of HFIP-pretreated amyloid beta (1 to 42 residues) (unknown origin) aggregation after 24 hrs by ThT fluorescence assay
[3] = Permeability from apical to basolateral side in human Caco2 cells; assay type: ADME, cell-based; details: Caco-2, read-out: permeability
Outline: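 Apical-to-basolateral permeability was reported in cm/s. The efflux ratio was used to judge P-gp substrate status.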

[4] = Metabolic stability in human liver microsomes assessed as parent compound remaining after 1 hr; assay type: ADME, microsome; details: read-out: Stability
Outline: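 Compounds were incubated with human or mouse liver microsomes for 1 h at 37 °C. The read-out was the percentage of parent compound remaining.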

[5] = Half life in human liver microsomes; assay type: ADME, microsome
[6] = test system: Liver; assay: Drug metabolism in human liver microsomes assessed as oxidation of indole-3 position; assay type: ADME, microsome

T1 sequence (P05067 whole entry, the tested form may be a part): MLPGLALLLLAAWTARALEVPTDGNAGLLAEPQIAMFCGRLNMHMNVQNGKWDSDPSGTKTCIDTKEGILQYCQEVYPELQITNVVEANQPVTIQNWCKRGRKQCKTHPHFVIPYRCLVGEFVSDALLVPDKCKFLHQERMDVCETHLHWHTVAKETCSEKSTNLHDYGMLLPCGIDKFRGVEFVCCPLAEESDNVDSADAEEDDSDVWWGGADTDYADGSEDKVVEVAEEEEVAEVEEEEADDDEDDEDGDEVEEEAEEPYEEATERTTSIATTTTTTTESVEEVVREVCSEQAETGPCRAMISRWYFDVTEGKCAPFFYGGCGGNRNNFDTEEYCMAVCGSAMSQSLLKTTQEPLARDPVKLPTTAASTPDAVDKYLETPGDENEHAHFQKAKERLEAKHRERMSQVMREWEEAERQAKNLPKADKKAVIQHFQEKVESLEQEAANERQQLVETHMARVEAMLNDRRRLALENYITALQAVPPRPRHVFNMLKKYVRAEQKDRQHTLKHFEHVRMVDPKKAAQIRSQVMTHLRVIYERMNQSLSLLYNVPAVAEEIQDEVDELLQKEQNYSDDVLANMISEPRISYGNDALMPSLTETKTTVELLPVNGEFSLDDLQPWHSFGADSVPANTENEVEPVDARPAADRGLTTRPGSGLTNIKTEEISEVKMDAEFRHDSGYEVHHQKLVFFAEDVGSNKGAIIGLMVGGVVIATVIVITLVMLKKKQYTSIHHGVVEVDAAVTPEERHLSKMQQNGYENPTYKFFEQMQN

Compound	inhibition [1] [%]	IC50 [2] [µM]	other results
Fc1ccc(Nc2ccc3c(C4CCNCC4)c[nH]c3n2)cc1F	81 to 93	30	
c1cc2c(C3CCNCC3)c[nH]c2cc1Nc1ccc2[nH]cc(C3CCNCC3)c2c1	> 90	26.6	
c1cc2ccc(NC3CCNCC3)nc2[nH]1	48		
c1cc2cc(Nc3ccc4cc[nH]c4n3)ccc2[nH]1	97		
COc1ccc(Nc2ccc3c(C4CCN(C)CC4)c[nH]c3c2)cc1OC	81 to 93	25	
Cn1cc(C2CCNCC2)c2ccc(Nc3ccc(F)c(F)c3)cc21	81 to 93	42	
CN1CCC(c2c[nH]c3cc(Nc4ccc(F)c(F)c4)ccc23)CC1	81 to 93	48	
c1cc2cc(Nc3ccc4cc[nH]c4n3)cnc2[nH]1	86		
c1cc2ccc(Nc3ccc4cc[nH]c4n3)nc2[nH]1	75		
Fc1cc(F)cc(Nc2cnc3cc[nH]c3c2)c1	52		
c1ccc(Nc2ccc3cc[nH]c3n2)nc1	71		
c1cc2ccc(Nc3ccc4cc[nH]c4n3)cc2[nH]1	75		
Fc1ccc(Nc2ccc3cc[nH]c3n2)cc1	52		
c1cc2c(C3CCNCC3)c[nH]c2cc1Nc1ccc2c(C3CCNCC3)c[nH]c2c1	> 90		Papp A→B [3]: 0.1 nm/s; remaining at 1 h [4]: 89%
FC(F)(F)c1ccc(Nc2ccc3c(C4CCNCC4)c[nH]c3c2)cn1	81 to 93	24	
CN1CCC(c2c[nH]c3ccc(Nc4ccc5c(C6CCNCC6)c[nH]c5n4)cc23)CC1	> 90		Papp A→B [3]: 0.2 nm/s; remaining at 1 h [4]: 95%
c1cc2ncc(Nc3ccc4cc[nH]c4n3)cc2[nH]1	98	23.8	half-life [5]: 11 min; Drug metabolism [6]: Metabolite_Detected
Fc1cc(F)cc(Nc2ccc3cc[nH]c3n2)c1	60		
CN1CCC(c2c[nH]c3cc(Nc4ccc5c(C6CCN(C)CC6)c[nH]c5c4)ccc23)CC1	> 90		
CN1CCC(c2c[nH]c3cc(Nc4ccc5[nH]cc(C6CCN(C)CC6)c5c4)ccc23)CC1	> 90	15.3	
c1cc2c(C3CCNCC3)c[nH]c2cc1Nc1ccc2c(C3CCNCC3)c[nH]c2n1	> 90	25.6	
N#Cc1c[nH]c2nc(Nc3ccc4c(C5CCNCC5)c[nH]c4c3)ccc12	> 90	17.8	
c1cc2cc(Nc3ccc4cc[nH]c4c3)ccc2[nH]1	94		
c1cc2ccc(Nc3ccc4cc[nH]c4c3)cc2[nH]1	96		
Fc1ccc(Nc2ccc3c(C4CCNCC4)c[nH]c3c2)cc1F	81 to 93	24	
